Experimental findings from ChEMBL document CHEMBL1122605, “Synthesis and evaluation of radioiodinated (E)-18-iodo-17-octadecenoic acid as a model iodoalkenyl fatty acid for myocardial imaging” (J Med Chem, 1984) are described below.

Each structure is given as a SMILES string. Values joined by “and” are separate entries in the source; they are usually repeats but may differ in a detail not shown here. Equal entries are not always repeated.

Data set [1] has as its system Rattus norvegicus. In words: Distribution of the [125I]-labeled compound in heart tissue of female Fischer 344 rat 120 min after intravenous administration. Value in the parentheses is ratio of distribution in heart and blood. It counts as ADME, organism-based. The following applies: in vivo, 2 h. Put shortly:
(§1)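 Radioiodinated ([125I]) fatty acid formulated in 6% bovine serum albumin solution (10% EtOH), passed through a 0.22-µm filter, injected into a lateral tail vein of female Fischer 344 rats. Tissues taken at set times post-injection; radioactivity expressed as percent injected dose/g tissue (mean, range), with heart:blood ratio calculated from heart and blood values.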

The subject of data set [2] is Rattus norvegicus. Put plainly: Distribution of the [125I]-labeled compound in heart tissue of female Fischer 344 rat 5 min after intravenous administration. Value in the parentheses is ratio of distribution in heart and blood. It counts as ADME, organism-based. The settings on record: in vivo. Put shortly: as §1
Data set [3] deals with Rattus norvegicus. Put plainly: Distribution of the [125I]-labeled compound in kidney of female Fischer 344 rat 4 hr after intravenous administration. It counts as ADME, organism-based. The following applies: in vivo. Put shortly: (§2)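 Tissues were sampled at the stated times after injection. Radioactivity is expressed as mean (range) percent injected dose/g tissue. Heart:blood ratios were calculated from these tissue values.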

For data set [4], the system named is Rattus norvegicus. In words: Distribution of the [125I]-labeled compound in kidney of female Fischer 344 rat 2 hr after intravenous administration. It counts as ADME, organism-based. The following applies: in vivo. Put shortly: as §2
Data set [5] has as its system Rattus norvegicus. In words: Distribution of the [125I]-labeled compound in blood of female Fischer 344 rat 2 hr after intravenous administration. Format: ADME, organism-based. The following applies: in vivo. Put shortly: as §2
Data set [6] relates to Rattus norvegicus. In words: Distribution of the [125I]-labeled compound in lungs of female Fischer 344 rat 30 min after intravenous administration. Format: ADME, organism-based, Lung. The settings on record: in vivo, 0.5 h. In short, it runs like this:
as §2

The subject of data set [7] is Rattus norvegicus. In words: Distribution of the [125I]-labeled compound in liver of female Fischer 344 rat 30 min after intravenous administration. Format: ADME, organism-based. The following applies: in vivo, 0.5 h. Put shortly:
as §2

Data set [8] concerns Rattus norvegicus. In words: Distribution of the [125I]-labeled compound in lungs of female Fischer 344 rat 1 day after intravenous administration. The settings on record: in vivo, 24 h. Format: ADME, organism-based, Lung. In short, it runs like this: as §2
The test system of data set [9] is Rattus norvegicus. In words: Distribution of the [125I]-labeled compound in heart tissue of female Fischer 344 rat 30 min after intravenous administration. The settings on record: in vivo, 0.5 h. Format: ADME, organism-based. Put shortly:
as §2

The subject of data set [10] is Rattus norvegicus. In words: Distribution of the [125I]-labeled compound in thyroid of female Fischer 344 rat 1 hr after intravenous administration. Format: ADME, organism-based, Thyroid gland. The settings on record: in vivo. In short, it runs like this:
as §2

In data set [11] the test system is Rattus norvegicus. In words: Distribution of the [125I]-labeled compound in lungs of female Fischer 344 rat 1 hr after intravenous administration. Format: ADME, organism-based, Lung. The following applies: in vivo. In short, it runs like this: as §2
Data set [12] deals with Rattus norvegicus. Put plainly: Distribution of the [125I]-labeled compound in blood of female Fischer 344 rat 1 day after intravenous administration. Format: ADME, organism-based. The following applies: in vivo, 24 h. Put shortly: as §2
In data set [13] the test system is Rattus norvegicus. Put plainly: Ratio of the distribution of [125I]-labeled compound in heart/blood of female Fischer 344 rat 2 hr after intravenous administration. It counts as ADME, organism-based. The settings on record: other tissue. Put shortly: as §2
Data set [14] deals with Rattus norvegicus. Put plainly: Distribution of the [125I]-labeled compound in kidney of female Fischer 344 rat 1 hr after intravenous administration. Format: ADME, organism-based. The following applies: in vivo. Put shortly: as §2
For data set [15], the system named is Rattus norvegicus. In words: Distribution of the [125I]-labeled compound in thyroid of female Fischer 344 rat 2 hr after intravenous administration. It counts as ADME, organism-based, Thyroid gland. The following applies: in vivo. In short, it runs like this:
as §2

Data set [16] concerns Rattus norvegicus. Put plainly: Distribution of the [125I]-labeled compound in liver of female Fischer 344 rat 1 hr after intravenous administration. Format: ADME, organism-based. The settings on record: in vivo. In short, it runs like this:
as §2

Data set [17] concerns Rattus norvegicus. In words: Distribution of the [125I]-labeled compound in heart tissue of female Fischer 344 rat 4 hr after intravenous administration. Format: ADME, organism-based. The following applies: in vivo. In short, it runs like this: as §2
The subject of data set [18] is Rattus norvegicus. Put plainly: Distribution of the [125I]-labeled compound in kidney of female Fischer 344 rat 5 min after intravenous administration. It counts as ADME, organism-based. The following applies: in vivo. In short, it runs like this: as §2
In data set [19] the test system is Rattus norvegicus. In words: Distribution of the [125I]-labeled compound in heart tissue of female Fischer 344 rat 2 hr after intravenous administration. It counts as ADME, organism-based. The settings on record: in vivo. In short, it runs like this: as §2
The subject of data set [20] is Rattus norvegicus. Put plainly: Distribution of the [125I]-labeled compound in heart tissue of female Fischer 344 rat 1 hr after intravenous administration. Format: ADME, organism-based. The following applies: in vivo. Put shortly:
as §2

Data set [21] has as its system Rattus norvegicus. Put plainly: Distribution of the [125I]-labeled compound in heart tissue of female Fischer 344 rat 1 day after intravenous administration. It counts as ADME, organism-based. The following applies: in vivo, 24 h. In short, it runs like this: as §2
For data set [22], the system named is Rattus norvegicus. Put plainly: Distribution of the [125I]-labeled compound in thyroid of female Fischer 344 rat 5 min after intravenous administration. Format: ADME, organism-based, Thyroid gland. The settings on record: in vivo. Put shortly:
as §2

The test system of data set [23] is Rattus norvegicus. Put plainly: Distribution of the [125I]-labeled compound in thyroid of female Fischer 344 rat 30 min after intravenous administration. Format: ADME, organism-based, Thyroid gland. The settings on record: in vivo, 0.5 h. Put shortly:
as §2

Data set [24] deals with Rattus norvegicus. In words: Ratio of the distribution of [125I]-labeled compound in heart/blood of female Fischer 344 rat 1 hr after intravenous administration. It counts as ADME, organism-based. The following applies: other tissue. In short, it runs like this: as §2
Data set [25] deals with Rattus norvegicus. Put plainly: Distribution of the [125I]-labeled compound in blood of female Fischer 344 rat 5 min after intravenous administration. Format: ADME, organism-based. The settings on record: in vivo. Put shortly:
as §2

The subject of data set [26] is Rattus norvegicus. Put plainly: Ratio of the distribution of [125I]-labeled compound in heart/blood of female Fischer 344 rat 5 min after intravenous administration. Format: ADME, organism-based. The following applies: in vivo. In short, it runs like this: as §2
Data set [27] relates to Rattus norvegicus. Put plainly: Distribution of the [125I]-labeled compound in lungs of female Fischer 344 rat 5 min after intravenous administration. The settings on record: in vivo. It counts as ADME, organism-based, Lung. In short, it runs like this:
as §2

The test system of data set [28] is Rattus norvegicus. Put plainly: Distribution of the [125I]-labeled compound in blood of female Fischer 344 rat 30 min after intravenous administration. It counts as ADME, organism-based. The settings on record: in vivo, 0.5 h. Put shortly:
as §2

The subject of data set [29] is Rattus norvegicus. Put plainly: Distribution of the [125I]-labeled compound in heart tissue of female Fischer 344 rat 5 min after intravenous administration. It counts as ADME, organism-based. The following applies: in vivo. Put shortly: as §2
Data set [30] relates to Rattus norvegicus. In words: Distribution of the [125I]-labeled compound in kidney of female Fischer 344 rat 30 min after intravenous administration. Format: ADME, organism-based. The following applies: in vivo, 0.5 h. In short, it runs like this: as §2
Data set [31] has as its system Rattus norvegicus. Put plainly: Distribution of the [125I]-labeled compound in thyroid of female Fischer 344 rat 1 day after intravenous administration. It counts as ADME, organism-based, Thyroid gland. The following applies: in vivo, 24 h. In short, it runs like this:
as §2

Data set [32] concerns Rattus norvegicus. Put plainly: Distribution of the [125I]-labeled compound in liver of female Fischer 344 rat 5 min after intravenous administration. It counts as ADME, organism-based. The settings on record: in vivo. Put shortly:
as §2

Data set [33] has as its system Rattus norvegicus. Put plainly: Distribution of the [125I]-labeled compound in liver of female Fischer 344 rat 1 day after intravenous administration. It counts as ADME, organism-based. The settings on record: in vivo, 24 h. In short, it runs like this: as §2
Data set [34] has as its system Rattus norvegicus. Put plainly: Distribution of the [125I]-labeled compound in blood of female Fischer 344 rat 1 hr after intravenous administration. Format: ADME, organism-based. The following applies: in vivo. In short, it runs like this:
as §2

For data set [35], the system named is Rattus norvegicus. Put plainly: Distribution of the [125I]-labeled compound in kidney of female Fischer 344 rat 1 day after intravenous administration. Format: ADME, organism-based. The following applies: in vivo, 24 h. In short, it runs like this: as §2
For data set [36], the system named is Rattus norvegicus. Put plainly: Distribution of the [125I]-labeled compound in blood of female Fischer 344 rat 4 hr after intravenous administration. It counts as ADME, organism-based. The settings on record: in vivo. In short, it runs like this:
as §2

Data set [37] relates to Rattus norvegicus. Put plainly: Ratio of the distribution of [125I]-labeled compound in heart/blood of female Fischer 344 rat 1 day after intravenous administration. Format: ADME, organism-based. The settings on record: other tissue, 24 h. Put shortly: as §2
Data set [38] relates to Rattus norvegicus. In words: Distribution of the [125I]-labeled compound in liver of female Fischer 344 rat 4 hr after intravenous administration. The settings on record: in vivo. Format: ADME, organism-based. Put shortly:
as §2

For data set [39], the system named is Rattus norvegicus. In words: Distribution of the [125I]-labeled compound in liver of female Fischer 344 rat 2 hr after intravenous administration. It counts as ADME, organism-based. The settings on record: in vivo. In short, it runs like this: as §2
For data set [40], the system named is Rattus norvegicus. Put plainly: Distribution of the [125I]-labeled compound in thyroid of female Fischer 344 rat 4 hr after intravenous administration. The following applies: in vivo. Format: ADME, organism-based, Thyroid gland. In short, it runs like this:
as §2

Data set [41] relates to Rattus norvegicus. Put plainly: Ratio of the distribution of [125I]-labeled compound in heart/blood of female Fischer 344 rat 4 hr after intravenous administration. It counts as ADME, organism-based. The following applies: other tissue. In short, it runs like this: as §2

For `O=C(O)CCCCC[Te]CCCCCCCCC/C=C/I`, the figures for the Injected dose/g tissue in data set [1] and in data set [2] were 2.9% and 3.5%, respectively.

With `O=C(O)CCCCCCCCCCCCCCC/C=C/I`, the Injected dose/g tissue worked out at 0.55% in data set [3]; 0.63% in data set [4]; 0.28% in data set [5]; 1.03% in [6]; 7.81% in data set [7]; 0.59% in [8]. The Injected dose/g tissue came to 2.69% in data set [9]; 27.18% in data set [10]; 0.82% in [11]; 0.07% in data set [12]; 0.62% in [14]; 61% in data set [15]. For the same molecule, the Injected dose/g tissue in data set [16] was determined as 4.83%; in data set [17], 0.94%; in data set [18] it was 0.82%; in [19] it was 1.72%; in data set [20], 2.09%; in data set [21], 0.32%. Moreover, the Injected dose/g tissue in data set [22] was determined as 9.29%; in data set [23] it was 20.88%; in data set [25], 0.3%; in data set [27], 1.02%; in data set [28], 0.4%; in [29] it was 3.17%. Moreover, the Injected dose/g tissue in data set [30] was 0.7%; in data set [31] it was 350%; in data set [32], 8.65%; in data set [33] it was 0.6%; in data set [34], 0.28%; in data set [35], 0.32%. Besides, the Injected dose/g tissue in data set [36] is given as 0.27%; in data set [38], 3.08%; in data set [39], 4.04%; in [40] it was 153%. Moreover, the Heart/blood ratio is 6.6 in data set [13], 7.6 in data set [24], 4.8 in [37] and 3.5 in data set [41]. Besides, in data set [26], the ratio was 10.6 and 6.7.

`O=C(O)CCCCCCCCCCC[Te]CCC/C=C/I`: the Injected dose/g tissue in data set [1] turned out to be 1%; in data set [2], 1.5%.

Regarding `O=C(O)CCCCCCCCC[Te]CCCCC/C=C/I`, the results for the Injected dose/g tissue in data set [1] and in [2] were 3.8% and 3.1%, respectively.

As for `O=C(O)CCC[Te]CCCCCCCCCCC/C=C/I`, the Injected dose/g tissue came out at 3.6% in data set [1] and 3.9% in data set [2].

As to `O=C(O)CCCCCCC[Te]CCCCCCC/C=C/I`, the Injected dose/g tissue in [1] is recorded as 3.9%; in data set [2], 4.8%.
